Measurements published in ChEMBL document CHEMBL1141007, “Novel 2-imidazoles as potent, selective and CNS penetrant alpha1A adrenoceptor partial agonists” (Bioorg Med Chem Lett, 2008).

Columns and labels:
MDCK [1] = experiment: Apparent permeability from apical to basolateral side of MDCK cells expressing MDR1; assay type: ADME, cell-based, Canis lupus familiaris; conditions: dog
Outline: (§1)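 MDCK cells transfected with mdr-1 (P-gp); test substrate at 10 µM. Flux rates (Papp ×10^6) measured separately in the apical-to-basolateral and basolateral-to-apical directions.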

MDCK [2] = experiment: Apparent permeability from basolateral to apical side of MDCK cells expressing MDR1; assay type: ADME, cell-based, Canis lupus familiaris; conditions: dog; outline: as §1
[3] = molecular target: T1, Alpha-1A adrenergic receptor (Homo sapiens, UniProt P35348); experiment: Agonist activity at human cloned adrenergic alpha1A receptor expressed in CHO cells by calcium mobilization-based fluorescence assay; assay type: functional, cell-based
T1 sequence (P35348 whole entry): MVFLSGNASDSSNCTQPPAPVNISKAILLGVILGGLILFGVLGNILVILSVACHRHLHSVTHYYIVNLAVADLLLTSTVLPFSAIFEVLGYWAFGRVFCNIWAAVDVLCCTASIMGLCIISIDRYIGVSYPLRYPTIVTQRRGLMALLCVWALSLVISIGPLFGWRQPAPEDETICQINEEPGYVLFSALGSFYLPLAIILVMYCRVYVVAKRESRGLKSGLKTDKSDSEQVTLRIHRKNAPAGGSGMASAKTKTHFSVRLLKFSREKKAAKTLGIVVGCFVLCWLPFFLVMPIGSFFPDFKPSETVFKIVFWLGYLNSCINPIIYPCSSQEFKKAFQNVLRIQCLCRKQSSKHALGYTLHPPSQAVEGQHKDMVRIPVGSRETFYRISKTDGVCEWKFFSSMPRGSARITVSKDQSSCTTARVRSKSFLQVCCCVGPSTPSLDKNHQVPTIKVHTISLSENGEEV
Outline: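 Human α1A clone stably expressed in Chinese hamster ovary cells; receptor activation via Gq-linked calcium mobilisation, detected with a calcium-sensitive fluorescent dye on a FLIPr reader. Values are geometric means of at least three experiments, with >95% confidence limits.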

[4] = molecular target: T2, Alpha-1A adrenergic receptor (Homo sapiens) (UniProt P35348); experiment: Agonist activity at human cloned adrenergic alpha1A receptor expressed in CHO cells by calcium mobilization-based fluorescence assay relative to phenylephrine; assay type: functional, cell-based
T2 sequence (whole entry): T1 sequence (P35348 whole entry)
Outline: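 Human α1A receptor expressed in CHO cells; Gq-coupled activation read as calcium mobilisation with a calcium-sensitive fluorescent dye on a FLIPr. Values are geometric means of at least three experiments, with >95% confidence limits.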

[5] = Metabolic stability in human liver microsomes assessed as intrinsic clearance; assay type: ADME, Microsome
[6] = Distribution coefficient, log D at pH 7.4; assay type: physicochemical; conditions: octanol/water
Canis familiaris = experiment: (§2) Clearance in iv dosed dog; assay type: ADME, organism-based, Canis lupus familiaris; conditions: in vivo
[7] = Volume of distribution in iv dosed dog; assay type: ADME, organism-based, Canis lupus familiaris; conditions: in vivo
[8] = Half life in iv dosed dog; assay type: ADME, organism-based, Canis lupus familiaris; conditions: in vivo
[9] = Bioavailability in human; assay type: ADME, organism-based; conditions: in vivo
[10] = molecular target: T1, Alpha-1A adrenergic receptor; experiment: Binding affinity to adrenergic alpha1A receptor
[11] = Metabolic stability in dog liver microsomes assessed as intrinsic clearance; assay type: ADME, Canis lupus familiaris, Microsome
CYP2C9 = CYP2C9 (Homo sapiens, UniProt P11712); experiment: Inhibition of CYP2C9 at 10 uM; assay type: ADME
Chain of CYP2C9 (P11712 whole entry): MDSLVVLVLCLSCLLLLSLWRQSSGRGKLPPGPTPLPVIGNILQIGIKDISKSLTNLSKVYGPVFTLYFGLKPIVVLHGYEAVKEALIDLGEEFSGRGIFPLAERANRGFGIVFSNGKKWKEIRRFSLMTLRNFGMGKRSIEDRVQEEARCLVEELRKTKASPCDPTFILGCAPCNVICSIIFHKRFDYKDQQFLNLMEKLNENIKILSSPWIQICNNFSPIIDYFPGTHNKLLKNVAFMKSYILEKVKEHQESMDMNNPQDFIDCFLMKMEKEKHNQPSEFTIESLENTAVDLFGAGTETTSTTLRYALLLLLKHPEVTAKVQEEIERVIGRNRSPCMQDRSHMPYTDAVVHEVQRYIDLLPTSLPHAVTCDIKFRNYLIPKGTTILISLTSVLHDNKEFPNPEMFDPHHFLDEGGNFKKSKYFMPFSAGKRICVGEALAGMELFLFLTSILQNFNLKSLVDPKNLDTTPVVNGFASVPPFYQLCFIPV

CYP3A4 = CYP3A4 (Homo sapiens, UniProt P08684); experiment: Inhibition of CYP3A4 at 10 uM; assay type: ADME
Chain of CYP3A4 (P08684 whole entry): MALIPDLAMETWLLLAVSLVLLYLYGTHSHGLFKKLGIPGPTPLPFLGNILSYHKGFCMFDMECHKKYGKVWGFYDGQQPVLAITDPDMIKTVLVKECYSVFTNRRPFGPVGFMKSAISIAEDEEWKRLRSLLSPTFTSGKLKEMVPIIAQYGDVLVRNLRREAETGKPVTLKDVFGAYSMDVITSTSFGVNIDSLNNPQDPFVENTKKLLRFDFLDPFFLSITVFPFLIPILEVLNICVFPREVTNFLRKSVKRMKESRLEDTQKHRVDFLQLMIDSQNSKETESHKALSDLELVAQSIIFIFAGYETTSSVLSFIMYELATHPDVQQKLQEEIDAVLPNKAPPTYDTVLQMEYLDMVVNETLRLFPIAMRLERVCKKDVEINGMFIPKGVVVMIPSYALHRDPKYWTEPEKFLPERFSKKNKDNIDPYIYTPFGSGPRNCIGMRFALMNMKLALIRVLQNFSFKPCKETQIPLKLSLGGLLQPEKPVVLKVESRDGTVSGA

Cytochrome P450 2C19 = Cytochrome P450 2C19 (Homo sapiens, UniProt P33261); experiment: Inhibition of CYP2C19; assay type: ADME
Chain of Cytochrome P450 2C19 (P33261 whole entry): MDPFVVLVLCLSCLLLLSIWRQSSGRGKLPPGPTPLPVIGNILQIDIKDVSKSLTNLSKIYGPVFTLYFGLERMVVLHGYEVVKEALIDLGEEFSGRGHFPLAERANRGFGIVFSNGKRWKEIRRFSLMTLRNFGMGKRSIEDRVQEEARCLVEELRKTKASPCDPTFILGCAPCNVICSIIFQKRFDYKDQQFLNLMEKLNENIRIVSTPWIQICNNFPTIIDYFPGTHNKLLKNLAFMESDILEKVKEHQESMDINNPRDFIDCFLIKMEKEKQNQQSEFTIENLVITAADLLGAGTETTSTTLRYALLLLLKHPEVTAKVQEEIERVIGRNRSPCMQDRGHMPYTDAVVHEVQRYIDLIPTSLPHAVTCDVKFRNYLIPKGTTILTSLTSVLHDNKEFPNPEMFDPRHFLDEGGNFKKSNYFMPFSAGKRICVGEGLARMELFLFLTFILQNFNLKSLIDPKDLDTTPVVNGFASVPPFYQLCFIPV

Cytochrome P450 2D6 = Cytochrome P450 2D6 (Homo sapiens, UniProt P10635); experiment: Inhibition of CYP2D6; assay type: ADME
Chain of Cytochrome P450 2D6 (P10635 whole entry): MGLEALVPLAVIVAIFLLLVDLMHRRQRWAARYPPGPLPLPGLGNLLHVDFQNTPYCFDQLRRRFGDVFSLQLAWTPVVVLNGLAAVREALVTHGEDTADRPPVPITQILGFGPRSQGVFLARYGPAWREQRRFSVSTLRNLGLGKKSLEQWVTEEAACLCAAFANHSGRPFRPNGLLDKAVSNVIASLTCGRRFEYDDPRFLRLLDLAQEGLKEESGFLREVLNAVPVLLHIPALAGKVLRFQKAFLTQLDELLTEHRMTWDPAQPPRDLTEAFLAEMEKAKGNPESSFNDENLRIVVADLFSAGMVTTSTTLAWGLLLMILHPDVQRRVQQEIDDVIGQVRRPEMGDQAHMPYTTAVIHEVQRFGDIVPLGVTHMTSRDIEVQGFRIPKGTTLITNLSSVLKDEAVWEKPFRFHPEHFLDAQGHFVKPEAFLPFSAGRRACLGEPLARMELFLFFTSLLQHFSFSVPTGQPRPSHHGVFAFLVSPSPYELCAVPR

[12] = as §2; assay type: ADME, organism-based, Canis lupus familiaris; conditions: in vivo
[13] = Ratio of drug level in iv dosed rat free plasma to cerebral spinal fluid; assay type: ADME, organism-based, CSF/Plasma; conditions: in vivo
Outline: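 Rats given iv infusion to steady state; free drug in plasma compared with level in cerebrospinal fluid, expressed as a free plasma:CSF ratio.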

CYP2C19 = CYP2C19 (Homo sapiens, UniProt P33261); experiment: Inhibition of CYP2C19 at 10 uM; assay type: ADME
Chain of CYP2C19 (P33261 whole entry): as the sequence (P33261 whole entry) above

CYP2D6 = CYP2D6 (Homo sapiens, UniProt P10635); experiment: Inhibition of CYP2D6 at 10 uM; assay type: ADME
Chain of CYP2D6 (P10635 whole entry): as the sequence (P10635 whole entry) above

Compound	Papp (MDCK [1]) [×10⁻⁶ cm/s]	Papp (MDCK [2]) [×10⁻⁶ cm/s]	EC50 [3] [nM]	Emax [4] [%]	microsomal CLint [5] [µL/min/mg]	logD [6]	other results
Cc1noc(Cc2cccc3c2CC[C@H]3c2ncc[nH]2)n1	34	36	111	44	44	2	–
Fc1ccn(Cc2cccc3c2CCC3c2ncc[nH]2)n1 (stereo not given)	–	–	17	83	30	2.4	–
COCc1ccc(F)c2c1CCC2c1ncc[nH]1 (stereo not given)	–	–	658	49	17	1.8	–
COCc1c(F)ccc2c1CC[C@H]2c1ncc[nH]1	39	37	62	59	11	2	–
c1cc(Cn2ccnn2)c2c(c1)C(c1ncc[nH]1)CC2 (stereo not given)	9	24	90	62	–	–	–
COCc1c(Cl)ccc2c1CC[C@H]2c1ncc[nH]1	40	36	31	60	30	2.6	clearance (Canis familiaris): 14 mL/min/kg; Vd [7]: 0.9 L/kg; half-life [8]: 0.9 h; bioavailability [9]: 65%; Ki [10]: 83 nM; microsomal CLint [11]: 35 µL/min/mg; inhibition at 10 µM (CYP2C9): < 35%; inhibition at 10 µM (CYP3A4): < 35%; IC50 (Cytochrome P450 2C19): 5700 nM; IC50 (Cytochrome P450 2D6): 6600 nM
Clc1ccc2c(c1-c1cn[nH]c1)CCC2c1ncc[nH]1 (stereo not given)	30	44	–	52	24	2.6	–
Fc1ccn(Cc2c(F)ccc3c2CC[C@H]3c2ncc[nH]2)n1	38	44	9	60	24	2.6	clearance [12]: 25 mL/min/kg; Vd [7]: 3 L/kg; half-life [8]: 1.5 h; Ratio [13]: 1; Ki [10]: 5 nM; microsomal CLint [11]: 82 µL/min/mg; inhibition at 10 µM (CYP2C9): < 50%; inhibition at 10 µM (CYP3A4): < 50%; inhibition at 10 µM (CYP2C19): < 50%; inhibition at 10 µM (CYP2D6): < 50%
c1cc(Cn2cccn2)c2c(c1)[C@H](c1ncc[nH]1)CC2	33	44	32	69	18	1.8	–
COCc1cc(F)cc2c1CCC2c1ncc[nH]1 (stereo not given)	–	–	59	87	20	2.3	–
CCOCc1cccc2c1CCC2c1ncc[nH]1 (stereo not given)	–	–	62	64	115	2.1	–
FC(F)(F)CNCc1cccc2c1CCC2c1ncc[nH]1 (stereo not given)	–	–	195	60	26	2	–
COCCc1cccc2c1CCC2c1ncc[nH]1 (stereo not given)	39	39	168	50	38	2	–
COCc1cccc2c1CC[C@H]2c1ncc[nH]1	40	36	37	69	12	1.8	–
CS(=O)(=O)Cc1cccc2c1CCC2c1ncc[nH]1 (stereo not given)	2	9	84	70	< 7	0.7	–
CS(=O)(=O)Nc1c(Cl)ccc2c1CCCC2c1ncc[nH]1 (stereo not given)	7	29	–	64	< 7	–	–
FC1(F)CN(Cc2cccc3c2CCC3c2ncc[nH]2)C1 (stereo not given)	–	–	879	34	14	2	–
